From PubChem
Hits are enriched below; roughly 2.1% of the tested compounds scored in any of these assays.
PP5 inh – PP5 phosphatase inhibitors, primary screen, biochemical, fluorescence; Serine/threonine-protein phosphatase 5 (Homo sapiens), P53041; purified PP5c, OMFP substrate fluorescence; inhibition, % at 6.7 µM; 320,000 tested, 0.18% active; AID 1987, 2009;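 active = inhibition above the campaign's mean inhibition across all tested compounds plus 3 SD, cut at about 9.5% in these data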
Apaf1 inhib – inhibitors of human Apaf-1 apoptosome, primary screen, biochemical, DEVD-Rh110 fluorescence, uHTS | 330,000 tested, 0.71% active | reconstituted apoptosome caspase-3 activity | inhibition, % at 20 µM | AID 489030, 2010; active = inhibition of at least 40% at 20 µM
Target sequence (O14727 whole entry, looked up): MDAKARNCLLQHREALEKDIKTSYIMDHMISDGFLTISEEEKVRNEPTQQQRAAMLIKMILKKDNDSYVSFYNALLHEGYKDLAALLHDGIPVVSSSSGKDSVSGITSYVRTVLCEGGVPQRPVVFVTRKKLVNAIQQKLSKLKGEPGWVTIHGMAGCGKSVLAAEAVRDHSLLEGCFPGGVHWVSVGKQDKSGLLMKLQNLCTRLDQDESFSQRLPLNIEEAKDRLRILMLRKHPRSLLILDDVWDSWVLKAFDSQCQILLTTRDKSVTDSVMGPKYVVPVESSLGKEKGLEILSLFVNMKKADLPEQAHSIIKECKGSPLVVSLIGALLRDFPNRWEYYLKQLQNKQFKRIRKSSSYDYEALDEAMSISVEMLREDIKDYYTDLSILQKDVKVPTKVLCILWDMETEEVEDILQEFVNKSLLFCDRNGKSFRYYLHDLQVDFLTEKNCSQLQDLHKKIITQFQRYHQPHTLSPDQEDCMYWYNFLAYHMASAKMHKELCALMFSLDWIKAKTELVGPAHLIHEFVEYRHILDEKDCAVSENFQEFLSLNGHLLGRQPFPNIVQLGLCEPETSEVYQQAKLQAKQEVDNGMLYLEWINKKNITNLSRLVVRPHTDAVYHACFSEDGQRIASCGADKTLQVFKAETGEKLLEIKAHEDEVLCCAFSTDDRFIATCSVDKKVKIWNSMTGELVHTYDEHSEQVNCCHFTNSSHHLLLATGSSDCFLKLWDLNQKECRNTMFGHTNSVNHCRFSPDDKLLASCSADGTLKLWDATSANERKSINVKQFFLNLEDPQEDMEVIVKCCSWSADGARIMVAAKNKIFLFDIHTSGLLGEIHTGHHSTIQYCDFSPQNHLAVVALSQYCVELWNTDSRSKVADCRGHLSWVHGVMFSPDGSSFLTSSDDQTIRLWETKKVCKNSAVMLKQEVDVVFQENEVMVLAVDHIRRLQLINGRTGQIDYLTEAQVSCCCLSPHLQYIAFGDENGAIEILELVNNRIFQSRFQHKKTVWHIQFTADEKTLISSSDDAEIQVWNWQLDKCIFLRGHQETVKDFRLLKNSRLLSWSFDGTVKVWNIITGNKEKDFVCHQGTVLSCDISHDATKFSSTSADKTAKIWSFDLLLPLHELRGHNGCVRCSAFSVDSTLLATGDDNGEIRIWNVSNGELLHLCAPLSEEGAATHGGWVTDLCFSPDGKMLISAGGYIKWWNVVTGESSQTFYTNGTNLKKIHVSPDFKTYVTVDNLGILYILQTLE
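Medium: Hepes buffer, pH 7.5 / System: biochemical Apaf-1 apoptosome reconstitution / Measured by: Rh110 fluorescence, excitation 480 nm, emission 540 nm / Times: compound with Apaf-1, dATP, procaspase-3 30 min, then 50 min reaction, room temperature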
TDP2 absorb – human TDP2 enzyme inhibitors, primary screen, biochemical, epi absorbance, recombinant enzyme; 370,000 tested, 0.34% active; T5PNP hydrolysis, p-nitrophenol absorbance 415 nm; Tyrosyl-DNA phosphodiesterase 2 (Homo sapiens), O95551; inhibition, % at 12.8 µM;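 active = inhibition above the mean of all tested compounds plus 3 SD, set per campaign, cut at about 25% in these data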
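test system = human TDP2 enzyme | input = TDP2 enzyme at 120 nM final | medium = 50 mM Tris-HCl pH 7.5 with Mg2+, KCl, DTT, BSA | also added = T5PNP substrate, 5 mM | times = 2 h at 37 °C | technique = epi absorbance | benchmarks = high control without enzyme, low control DMSO plus TDP2 | replication = each compound tested once, singlicate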
PP1 counter – PP1-alpha phosphatase inhibitors, primary screen, counter-screen for PP5 inhibitor project, biochemical, fluorescence, OMFP substrate, single point | purified PP1alpha | inhibition, % at 6.7 µM | Serine/threonine-protein phosphatase PP1-alpha catalytic subunit (Homo sapiens), P62136 | AID 2235, 2010 | 320,000 tested, 0.9% active;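 active = inhibition above the mean inhibition of all tested compounds plus 3 SD, computed separately for each screening campaign, cut at about 15% in these data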
GSTO1 inh – inhibitors of recombinant GSTO1, primary screen, counter-screen for RBBP9 inhibitor project, biochemical, fluorescence polarization; activity-based probe fluorescence polarization; inhibition, % at 5.96 µM; 300,000 tested, 1.1% active; AID 1974, 2009;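 active = inhibition above the campaign mean inhibition plus 3 SD, cut at about 35% in these data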
PP1 inh confirm – PP1 phosphatase inhibitors, confirmation, biochemical, fluorescence, OMFP substrate, triplicate; inhibition, % at 6.7 µM; 1,900 tested, 52% active; purified PP1alpha; shares compounds with PP1 counter;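 active = mean PP1 inhibition above a set limit taken from the earlier primary screen, cut at about 15% in these data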
PP5 counter – PP5 phosphatase inhibition by PP1 hits, confirmation, counter-screen for PP1 inhibitor project, biochemical, fluorescence, triplicate; shares compounds with PP1 counter; purified PP5c, OMFP fluorescence; inhibition, % at 6.7 µM; 1,900 tested, 4% active; AID 2360, 2010;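 active = mean PP5 inhibition over triplicate wells above about 9.5% taken from the earlier PP1 screen, limit read from the data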
Hits are given with their value; – = inactive; · = not tested or not shown.

SMILES	PP5 inh	Apaf1 inhib	TDP2 absorb	PP1 counter	GSTO1 inh	PP1 inh confirm	PP5 counter
O=C(CN1C(=O)NC2(CCOc3ccccc32)C1=O)Nc1cccc(Cl)c1 (centres undefined)	–	–	–	–	–	·	·
O=C(O)c1cc(-c2cccs2)nn1-c1ccc(F)cc1	–	–	–	19	–	18	–
COc1ccc(CN2C3=N[C@H](c4ccccc4)CC(=O)N3/C(=C\c3ccccc3)C2c2ccco2)c(OC)c1 (some centres undefined)	·	·	–	·	·	·	·
Cc1noc(C)c1C(=O)Nc1ccccc1C(=O)NCCc1ccccc1	–	–	–	21	–	–	–
Cn1cc(C(=O)c2ccc(Cl)cc2Cl)cc1C(=O)N/N=C(\N)COc1ccc(F)cc1	–	–	–	–	–	·	·
Cc1nc2nc(-c3ccccc3)cc(=O)n2[nH]1	–	–	–	–	–	·	·
Cc1ccc(-n2nc(C(=O)O)cc2-c2ccccc2)cc1	–	–	–	33	–	31	–
O=C(OCC(=O)N1CCN(S(=O)(=O)c2ccc(Cl)cc2)CC1)C1CC1	–	–	–	–	·	·	·
O=C1c2cccc3c(Cl)ccc(c23)C(=O)N1O	–	–	–	38.3	–	29.9	–
COc1cccc(/C=N/NC(=O)c2ccc(-c3ccccc3)cc2)c1O	–	–	–	22	–	25	–
CCOc1ccc(C(NC(=O)CC)c2c(O)ccc3ccccc23)cc1 (centres undefined)	–	–	–	–	–	·	·
N#Cc1c(SCC(=O)Nc2nccs2)sc2c(O)cc(=O)[nH]c12	–	–	–	26.4	–	–	–
CCOc1ccc(NCc2nnc(SCC(=O)Nc3nc(-c4ccccc4)cs3)n2-c2ccccc2)cc1	–	–	–	28.0	–	–	–
CCOc1ccccc1NC(=O)COC(=O)Cc1ccc(-c2ccccc2)cc1	–	–	–	20.7	–	16.1	–
O=C(Nc1ccc(N2CCCC2)cc1)c1ccc2ccccc2c1	–	–	–	20.7	–	–	–
COc1ccc(CN2C(=O)C(CC(=O)NCc3cccc4ccccc34)CC(C(=O)N(C(C)C)C(C)C)=C2C)cc1 (centres undefined)	·	·	–	·	·	·	·
Cc1nnc(NC(=O)c2ccc3ccccc3c2)o1	–	–	–	19	–	–	–
O=[N+]([O-])c1ccc(NN=Cc2cccc3ccccc23)cc1	·	·	–	·	·	·	·
Cc1ccc(-c2nnc(SCC(=O)Nc3ccc(F)cc3F)n2Cc2ccco2)cc1	·	·	–	·	·	·	·
CN(c1ccccc1)S(=O)(=O)c1ccc(C(=O)Nc2nnc(C3=COCCO3)o2)cc1	–	–	–	26	–	15	–
CCCOc1ccc(/C(O)=C2\C(=O)C(=O)N(c3ccccn3)C2c2ccccc2F)cc1C (centres undefined)	–	–	–	23.6	–	26.3	–
CCOC(=O)c1c(C)[nH]c(C(=O)OCC(=O)NCc2ccc(C)cc2)c1C	–	–	–	19	·	–	–
O=C(O)c1ccc(N/N=C/c2ccc(OC(=O)c3cccc(Cl)c3)cc2)cc1	–	–	–	52.5	–	–	–
CCN(CC)C(=O)CC[C@@H]1CC[C@]2(CCCN(Cc3ccc(Cl)cc3)C2)O1	·	·	–	·	·	·	·
CCOc1cc(C2C(C(=O)c3ccco3)=C(O)C(=O)N2CCc2ccccc2)ccc1O (centres undefined)	–	–	–	20.2	–	22.0	–
SMILES	PP5 inh	Apaf1 inhib	TDP2 absorb	PP1 counter	GSTO1 inh	PP1 inh confirm	PP5 counter
COC(=O)[C@]12C[C@H](CC(=O)N3CCCCC3)C(=O)N(Cc3cccc4ccccc34)C1=C[C@H](COCc1ccccc1)O[C@@H]2C	·	·	–	·	·	·	·
Cc1cccc(N2C(=O)C(O)=C(C(=O)c3cccs3)C2c2ccc(C(C)C)cc2)n1 (centres undefined)	–	–	–	23	–	19	–
O=C(O)c1cc(NC(=O)c2ccc(Cl)c([N+](=O)[O-])c2)cc(C(=O)O)c1	–	–	–	–	–	·	·
COc1ccc2[nH]c3c(c2c1)CCn1c-3nc2ccccc2c1=O	–	–	·	26	–	22	–
Cn1c(SCC(=O)c2ccccc2)nnc1-c1ccc(O)cc1	–	–	–	–	–	·	·
CCn1c(=N)n(CC(=O)c2ccc(Cl)c(Cl)c2)c2ccccc21	–	–	–	–	–	·	·
O=c1[nH]n2c(=O)c3c([nH]c2c1N=Nc1cccc(Cl)c1)CCCC3	–	–	–	37	–	26	–
COc1ccc(N=C2S/C(=C\c3ccc(Cl)c([N+](=O)[O-])c3)C(=O)N2CCN(C)C)cc1	–	–	–	–	–	·	·
O=c1ccoc2ccccc12	·	·	–	·	·	·	·
Cc1ccc(OCCN2C(=O)C(=O)c3cc(C)ccc32)cc1	–	–	–	18.4	–	–	–
COc1ccc(OC)c(/C=C/C(=O)OCC(=O)Nc2nnc(-c3ccccc3)o2)c1	–	–	–	32.7	·	28.1	–
CCN=C1NC(c2ccc(F)cc2)C(C(=O)OC)=C(C)N1Cc1ccccc1C(F)(F)F (centres undefined)	·	·	–	·	·	·	·
O=C(NCC(c1ccccc1)c1ccccc1)[C@H](Cc1c[nH]c2ccccc12)NC1(C(=O)NC2CCCCC2)CCCCCC1	·	·	–	·	·	·	·
CCOc1ccc(NCc2nnc(SCc3ccc(Cl)cc3)n2-c2ccccc2)cc1	–	–	–	18.5	–	–	–
Cc1cccc(Nc2nc(N)c([N+](=O)[O-])c(NCc3ccco3)n2)c1	–	–	–	–	–	·	·
Cc1ccc2nc(NC(=O)COC(=O)CSc3nc(C)cc(C)n3)sc2c1	–	–	–	–	–	·	·
CSc1nnc(N2C(=O)C(O)=C(C(=O)c3ccco3)C2c2ccccc2)s1 (centres undefined)	–	–	–	–	–	·	·
O=C(O)c1ccc(-n2nc(-c3ccccc3O)nc2-c2ccccc2O)cc1	·	·	–	·	·	·	·
COc1cccc(/C=C/c2ccc3cccc(O)c3n2)c1	–	–	–	19	–	19	–
